OXTR ag: agonists of human oxytocin receptor | P30559 | CHO-OTR cells, Fluo-8 calcium fluorescence; normalized: DMSO 0%, oxytocin 100% | activation, % at 3 µM | 0.32% of 320,000 active | AID 2435;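 active = activation above the mean of all tested compounds plus 3 SD, cutoff set per screening run, cut at about 20% in these data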;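 also: peak over basal fluorescence ratio from a 100 s FLIPR kinetic read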
OXTR potentiate: human OXTR potentiation | P30559 | CHO-OTR cells, Fluo-8 calcium fluorescence, potentiator mode; 0% = oxytocin EC15, 100% = EC100 | activation, % at 3 µM | 0.061% of 320,000 active;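 active = activation above that plate's cutoff, the mean activation of tested compounds plus 3 SD, cut at about 6.6% in these data, passing the limit was not always enough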;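 also: 100% uses oxytocin at 75 nM as the full agonist control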
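test system = CHO-OTR cells, human receptor | compound = single-point 3.0 µM | schedule = 6 min compound pre-incubation at room temperature, 100 s kinetic read | signal = Fluo-8 no-wash calcium dye fluorescence, excitation 470-495 nm, emission 515-575 nm | repeats = single well per compound, singlicate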
TRPML3 ag: human mucolipin-3 channel agonism | Q8TDD5 | activation, % at 3 µM | HEK293 TRPML3-YFP, Fluo-8 calcium fluorescence; 100% = the carbachol control signal | 0.29% of 220,000 active;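 active = activation above its plate's cutoff, the mean activation of the plate's test wells plus 3 SD, cut at about 12% in these data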;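 also: 0% = DMSO only wells and 100% = carbachol wells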
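system = HEK293 cells stably carrying human TRPML3-YFP | doses = one concentration, 3 µM nominal, 0.3% DMSO | timing = dye loading 1 h 37 °C then 30 min ambient, 125 s read | detection = Fluo-8 calcium dye fluorescence, ex 470-495, em 515-575 nm | benchmarks = high control carbachol 87 µM, low control DMSO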
CRFBP-R2 agonist: CRF-BP/CRF-R2 complex agonism | activation, % at 13.2 µM | AID 588473 | HEK293 CRF-R2/CRF-BP, calcium dye fluorescence (FLIPR); percent of saturating CRF peptide response | 0.46% of 350,000 active;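 active = activation of at least 50%, plus an integration ratio under a set limit after plate pattern correction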;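 also: plate controls were neutral control wells without compound for no effect and CRF at EC100 for full effect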
V1R ag counter: counter-screen for oxytocin receptor agonists: human V1a receptor agonists | AID 2797 | activation, % at 3 µM | CHO-V1R cells, Fluo-8 calcium fluorescence, agonist mode; 0% DMSO, 100% 3 nM vasopressin | 0.25% of 320,000 active;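 active = activation above the mean activation of all tested compounds plus 3 SD, per screening run, cut at about 20% in these data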;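 also: signal is peak over basal fluorescence ratio across a 100 second FLIPR read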
Target sequence (P37288 whole entry, looked up): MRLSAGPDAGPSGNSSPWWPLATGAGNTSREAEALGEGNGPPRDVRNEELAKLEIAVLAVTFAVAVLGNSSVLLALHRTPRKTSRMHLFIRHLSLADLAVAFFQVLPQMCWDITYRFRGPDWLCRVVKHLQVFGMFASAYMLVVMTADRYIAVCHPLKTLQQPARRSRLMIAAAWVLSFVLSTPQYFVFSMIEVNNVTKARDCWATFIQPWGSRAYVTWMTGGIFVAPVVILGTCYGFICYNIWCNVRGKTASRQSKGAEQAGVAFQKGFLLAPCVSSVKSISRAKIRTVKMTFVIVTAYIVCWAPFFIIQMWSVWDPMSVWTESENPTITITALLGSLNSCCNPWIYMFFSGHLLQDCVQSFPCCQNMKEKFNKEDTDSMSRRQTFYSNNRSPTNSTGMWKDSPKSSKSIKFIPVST
zfTRPN1 agonist: activates the zebrafish TRPN1 channel. HEK293 zebrafish TRPN1-YFP, Fluo-8 calcium fluorescence; 100% = response to 87 µM carbachol. activation, % at 3 µM. 0.18% of 220,000 active. AID 1424;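 active = activation above its plate's cutoff, the mean activation of test wells on that plate plus 3 SD, cut at about 19% in these data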;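 also: 0% = DMSO alone and 100% = 87 µM carbachol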
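Control set: carbachol 87 µM as high control, DMSO as low control; system: HEK293 stable line with zebrafish TRPN1-YFP; read-out: % activation versus carbachol response; detection: intracellular calcium fluorescence with Fluo-8; doses: single test compound dose, 3 µM nominal, 0.3% DMSO; schedule: dye 1 h 37 °C plus 30 min RT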
* = called active by the depositor. Shown are actives, neighbours in structure and some others; about 0.85% of the full set was active somewhere.

Screening Cc1cc(C)cc(NC(=O)c2nnn(Cc3cc(C)ccc3C)c2N)c1 returned OXTR ag 35*, OXTR potentiate -27, TRPML3 ag 11, CRFBP-R2 agonist 54*, V1R ag counter 42* and zfTRPN1 agonist 16.
For Cc1nc2sccn2c(=O)c1S(=O)(=O)Nc1cccc(Cl)c1C the results were OXTR ag 3, OXTR potentiate -4, CRFBP-R2 agonist 57* and V1R ag counter 1.
Screening CCCc1ccc(C(=O)NC(=O)c2ccccc2O)cc1 returned OXTR ag 19, OXTR potentiate -17, TRPML3 ag 11, CRFBP-R2 agonist 51*, V1R ag counter 11 and zfTRPN1 agonist 20*.
CCOc1ccc(-c2c(C(=O)N/N=C/c3ccc(OC)cc3)nnn2-c2nonc2N)cc1 was read as OXTR ag 37*, OXTR potentiate -4, TRPML3 ag 1, CRFBP-R2 agonist 1, V1R ag counter 27* and zfTRPN1 agonist 1.
For O=C(N/N=C/c1c(O)ccc2ccccc12)c1cccc(C(F)(F)F)c1 the results were OXTR ag 46*, OXTR potentiate -14, TRPML3 ag 15*, CRFBP-R2 agonist 208*, V1R ag counter 53* and zfTRPN1 agonist 35*.
`Cc1ccc(-c2csc(NC(=O)C3CCN(S(=O)(=O)c4cccs4)CC3)n2)cc1` gave OXTR ag 7, OXTR potentiate -4, TRPML3 ag 4, CRFBP-R2 agonist 3, V1R ag counter 5 and zfTRPN1 agonist 3.
CC(=O)Nc1sc2c(c1-c1nc3ccccc3s1)CN(C(C)C)CC2 was read as OXTR ag 12, OXTR potentiate 1, CRFBP-R2 agonist 94* and V1R ag counter 14.
`Cc1[nH]c2ccccc2c1/C=N/Nc1ccc([N+](=O)[O-])cc1S(=O)(=O)Nc1ccc(Cl)cc1` gave OXTR ag 0, OXTR potentiate -6, TRPML3 ag 1, CRFBP-R2 agonist 109*, V1R ag counter 1 and zfTRPN1 agonist -1.
For CCOC(=O)c1cc2ccccc2n1CCN(CC)CC the results were OXTR ag 0, OXTR potentiate -3, TRPML3 ag 1, CRFBP-R2 agonist 74*, V1R ag counter 0 and zfTRPN1 agonist 0.
For CCOC(=O)c1ccc(NC(=O)c2c(Cl)cc(C)nc2C)cc1 the results were OXTR ag 3, OXTR potentiate 3, CRFBP-R2 agonist 2 and V1R ag counter 0.
Cc1ccccc1C1=NC(C(F)(F)F)(C(F)(F)F)c2c(n(C)c(=O)n(C)c2=O)N1 was read as OXTR ag -1, OXTR potentiate -4, TRPML3 ag 0, CRFBP-R2 agonist -1, V1R ag counter 0 and zfTRPN1 agonist 0.
`O=c1c2ccccc2sn1-c1ccccc1F` gave CRFBP-R2 agonist 12.
COc1cc(/C=C/C(=O)OCC(=O)N(CC(C)C)c2c(N)n(Cc3ccccc3)c(=O)[nH]c2=O)ccc1O was read as CRFBP-R2 agonist 120*.
COc1ccc(-c2nn(-c3ccccc3)cc2CN(C)CCn2ccnc2C)c(F)c1 was read as OXTR ag 1, OXTR potentiate -1, TRPML3 ag 1, CRFBP-R2 agonist -4, V1R ag counter 1 and zfTRPN1 agonist 1.
Cc1ccc2c(c1)[nH]c1c(=O)n(Cc3ccco3)cnc12 was read as OXTR ag 8, OXTR potentiate -7, TRPML3 ag 2, CRFBP-R2 agonist 84*, V1R ag counter 8 and zfTRPN1 agonist 6.
`CC(=O)c1ccc(OCC(=O)N2CCCC(Nc3ccc(C)c(C)c3)C2)cc1` (configuration not stated) gave OXTR ag 0, OXTR potentiate -3, CRFBP-R2 agonist 0 and V1R ag counter 1.
For CCCNC(=O)C1(CC2CC(c3ccccc3)=NO2)CCN(C(=O)c2cc(OCC)c(OCC)c(OCC)c2)CC1 (configuration not stated) the results were OXTR ag -2, OXTR potentiate -7, CRFBP-R2 agonist -1 and V1R ag counter -2.
`COc1ccc(NC(=O)[C@@H](NS(=O)(=O)c2cccc(Cl)c2)C(C)C)cc1S(=O)(=O)N1CCOCC1` gave OXTR ag 0, OXTR potentiate 3, CRFBP-R2 agonist 0 and V1R ag counter 1.
C=CCn1c(SCCCCCC)nc(O)cc1=O was read as OXTR ag 0, OXTR potentiate 4, TRPML3 ag 0, CRFBP-R2 agonist 1, V1R ag counter -1 and zfTRPN1 agonist 0.
Cc1ccc(Cl)cc1NC(=O)CC(O)(C(F)(F)F)C(F)(F)F was read as OXTR ag 12, OXTR potentiate -12, TRPML3 ag 13*, CRFBP-R2 agonist 28, V1R ag counter 8 and zfTRPN1 agonist 20*.
`COCC(=O)Oc1c(S(=O)(=O)c2ccccc2)c(C)nn1C(C)(C)C` gave OXTR ag 1, OXTR potentiate -1, CRFBP-R2 agonist 1 and V1R ag counter 1.
For CCn1c(=O)c(C(=O)NNC(=O)c2ccccc2Cl)c(O)c2ccccc21 the results were OXTR ag 22*, OXTR potentiate -15, CRFBP-R2 agonist 48 and V1R ag counter 41*.
`CCOC(=O)[C@H]1[C@H]2COc3ccc(OC)cc3[C@@H]2N2C(=O)c3cc(OC)ccc3NC(=O)[C@@]12C` gave OXTR ag 0, OXTR potentiate 5, CRFBP-R2 agonist -3 and V1R ag counter 0.
`O=C(NC1CCCCC1)C1CCCN1C(=O)Nc1ccccc1` (configuration not stated) gave OXTR ag 0, OXTR potentiate -11, CRFBP-R2 agonist 0 and V1R ag counter 1.
`Cc1ccn2c(CNCC3COCCO3)c(C(=O)N3CCCCCC3)nc2c1` (configuration not stated) gave OXTR ag 0, OXTR potentiate -11, CRFBP-R2 agonist 3 and V1R ag counter 0.
Screening CNC(=O)c1c(NC(=O)c2ccco2)sc2c1CCC2 returned OXTR ag -1, OXTR potentiate -9, CRFBP-R2 agonist -7 and V1R ag counter -2.
`COc1ccc(CNCc2ccco2)cc1OCc1ccccc1` gave OXTR ag 3, OXTR potentiate 2, TRPML3 ag 1, CRFBP-R2 agonist 0, V1R ag counter 1 and zfTRPN1 agonist 0.
Screening Cc1ccsc1/C=C/C1=Cc2c(sc(NC(=O)CSc3n[nH]c(N)n3)c2C#N)C(C)(C)C1 returned OXTR ag 46*, OXTR potentiate -8, TRPML3 ag 1, CRFBP-R2 agonist 34, V1R ag counter 5 and zfTRPN1 agonist 0.
CCOC(=O)c1cc(S(=O)(=O)N(C)Cc2ccccc2)cn1C was read as OXTR ag -1, OXTR potentiate 0, CRFBP-R2 agonist 1 and V1R ag counter 2.
